Assay results from ChEMBL document CHEMBL1671674, “Induction of multidrug resistance mechanism in Escherichia coli biofilms by interplay between tetracycline and ampicillin resistance genes” (2009).
In brackets after ≈: the same amount, converted by molar mass. Activity calls are given as the source filed them. The calls are words filed in the database; no cut-off is given here.

Key:
Escherichia coli [1] = test: Antibacterial activity against Escherichia coli MG1655 grown as biofilms after 24 hrs by agar dilution method; assay type: functional; conditions: K-12 substr. MG1655, 24 h
How it was run: (§1)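 Biofilm MIC: cultures diluted to OD600 0.1 in LB, grown in PVC 96-well plates 24 h at 37°C without shaking; antibiotic added directly without washing as 10-fold dilutions, then 24 h more.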

Escherichia coli [2] = test: Antibacterial activity against Escherichia coli MG1655 harboring plasmid pBR322 carrying blaTEM-1 and tetA(C) genes grown as planktonic cells after 24 hrs by agar dilution method; conditions: K-12 substr. MG1655, 24 h
Escherichia coli [3] = test: Antibacterial activity against Escherichia coli MG1655 harboring grown as biofilms plasmid pBR322 carrying blaTEM-1 and tetA(C) genes assessed as decrease in bacterial biofilms formation at 5 ug/ml by GFP assay; assay type: functional; conditions: K-12 substr. MG1655
Escherichia coli [4] = test: Antibacterial activity against Escherichia coli MG1655 grown as biofilms assessed as inhibition of bacterial biofilms formation at 5 to 500 ug/ml; assay type: functional; conditions: K-12 substr. MG1655
How it was run: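 MG1655 biofilms grown in LB in PVC 96-well plates from early-stationary cultures diluted to OD600 0.1, static 24 h at 37°C. Antibiotic added unwashed as 10-fold dilutions (0.0000005–500 μg/ml) for another 24 h.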

Escherichia coli [5] = test: Antibacterial activity against Escherichia coli MG1655 grown as biofilms harboring plasmid pBR322 carrying blaTEM-1 and tetA(C) genes after 24 hrs by agar dilution method; assay type: functional; how it was run: as §1
Escherichia coli [6] = test: Antibacterial activity against Escherichia coli OCL62 harboring plasmid pBR322 carrying blaTEM-1 and tetA(C) genes grown as planktonic cells after 24 hrs by broth microdilution method; conditions: OCL62, 24 h
Escherichia coli [7] = test: Antibacterial activity against Escherichia coli OCL62 grown as biofilms harboring plasmid pBR322 carrying blaTEM-1 and tetA(C) genes after 24 hrs by crystal violet staining method; conditions: OCL62, 24 h
Escherichia coli [8] = test: Antibacterial activity against Escherichia coli OCL62 grown as planktonic cells after 24 hrs by agar dilution method; assay type: functional; conditions: OCL62, 24 h
Escherichia coli [9] = test: Antibacterial activity against Escherichia coli MG1655 grown as planktonic cells after 24 hrs by agar dilution method; assay type: functional; conditions: K-12 substr. MG1655, 24 h
Escherichia coli [10] = test: Antibacterial activity against Escherichia coli MG1655 grown as biofilms harboring plasmid pBR322 carrying blaTEM-1 and tetA(C) genes assessed as reduction in bacterial biofilms formation; assay type: functional; conditions: K-12 substr. MG1655
How it was run: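 Biofilms grown in LB on PVC 96-well plates (inoculum OD600 0.1, 24 h, 37°C, static), then antibiotic added as 10-fold dilutions for 24 h. Eight replicates per condition, four independent experiments.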

Escherichia coli [11] = test: Antibacterial activity against Escherichia coli MG1655 grown as planktonic cells harboring plasmid pBR322 carrying blaTEM-1 and tetA(C) genes assessed as reduction in bacterial biofilms formation; assay type: functional; conditions: K-12 substr. MG1655
Escherichia coli [12] = test: Antibacterial activity against Escherichia coli OCL62 grown as biofilms after 24 hrs by agar dilution method; assay type: functional; conditions: OCL62, 24 h; how it was run: as §1

For `CC1(C)S[C@@H]2[C@H](NC(=O)[C@H](N)c3ccccc3)C(=O)N2[C@H]1C(=O)O` [AMPICILLIN], the MIC (Escherichia coli [1]) was 5 µg/mL (≈ 14.3 µM), the MIC (Escherichia coli [2]) was 500 µg/mL (≈ 1430 µM) and the inhibition (Escherichia coli [3]) was “Active”. For the same molecule, the Activity (Escherichia coli [4]) was “Active”, the MIC (Escherichia coli [5]; K-12 substr. MG1655, 24 h) was 5 µg/mL (≈ 14.3 µM) and the MIC (Escherichia coli [6]) was 5 µg/mL (≈ 14.3 µM). For the same molecule, the MIC (Escherichia coli [7]) was 50 µg/mL (≈ 143 µM), the MIC (Escherichia coli [8]) was 5 µg/mL (≈ 14.3 µM) and the MIC (Escherichia coli [9]) was 0.5 µg/mL (≈ 1.43 µM). The inhibition (Escherichia coli [10]) was “Active”, the inhibition (Escherichia coli [11]) was “inactive” and the MIC (Escherichia coli [12]) was 5 µg/mL (≈ 14.3 µM).
`O=C(N[C@H](CO)[C@H](O)c1ccc([N+](=O)[O-])cc1)C(Cl)Cl` [CHLORAMPHENICOL] gave an MIC (Escherichia coli [2]) of 0.5 µg/mL (≈ 1.55 µM) and an MIC (Escherichia coli [5]; K-12 substr. MG1655, 24 h) of 5 µg/mL (≈ 15.5 µM).
In the case of `CC[C@H]1OC(=O)[C@H](C)[C@@H](O[C@H]2C[C@@](C)(OC)[C@@H](O)[C@H](C)O2)[C@H](C)[C@@H](O[C@@H]2O[C@H](C)C[C@H](N(C)C)[C@H]2O)[C@](C)(O)C[C@@H](C)C(=O)[C@H](C)[C@@H](O)[C@]1(C)O` [ERYTHROMYCIN], the MIC (Escherichia coli [2]) is reported as 0.5 µg/mL (≈ 0.681 µM) and the MIC (Escherichia coli [5]; K-12 substr. MG1655, 24 h) is reported as 5 µg/mL (≈ 6.81 µM).
With `NC[C@H]1O[C@H](O[C@H]2[C@H](O)[C@@H](O[C@H]3O[C@H](CO)[C@@H](O)[C@H](N)[C@H]3O)[C@H](N)C[C@@H]2N)[C@H](O)[C@@H](O)[C@@H]1O` [KANAMYCIN] the MIC (Escherichia coli [5]; K-12 substr. MG1655, 24 h) was 0.5 µg/mL (≈ 1.03 µM).
`CC1(C)S[C@@H]2[C@H](NC(=O)Cc3ccccc3)C(=O)N2[C@H]1C(=O)O` [PENICILLIN G] was tested, and the MIC (Escherichia coli [2]) was 5 µg/mL (≈ 15 µM) and the MIC (Escherichia coli [5]; K-12 substr. MG1655, 24 h) was 0.5 µg/mL (≈ 1.5 µM).
In the case of `CN(C)[C@@H]1C(O)=C(C(N)=O)C(=O)[C@@]2(O)C(O)=C3C(=O)c4c(O)cccc4[C@@](C)(O)[C@H]3C[C@@H]12` [TETRACYCLINE], the MIC (Escherichia coli [1]) is reported as 500 µg/mL (≈ 1130 µM), the MIC (Escherichia coli [2]) is reported as 500 µg/mL (≈ 1130 µM) and the inhibition (Escherichia coli [3]) is reported as “Active”. For the same molecule, the Activity (Escherichia coli [4]) was “Active”, the MIC (Escherichia coli [5]; K-12 substr. MG1655, 24 h) was over 500 µg/mL and the MIC (Escherichia coli [9]) was 0.5 µg/mL (≈ 1.13 µM).
GENTAMICIN showed an MIC (Escherichia coli [5]; K-12 substr. MG1655) of 0.005 µg/mL.
